Measured values reported in ChEMBL document CHEMBL1139824, “Optimization of a pyrazoloquinolinone class of Chk1 kinase inhibitors” (Bioorg Med Chem Lett, 2007).

Columns and labels:
[1] = target: T1, Serine/threonine-protein kinase Chk1 (Homo sapiens, UniProt O14757); assay: Inhibition of Chk1 by fluorescence assay
T1 sequence (O14757 whole entry): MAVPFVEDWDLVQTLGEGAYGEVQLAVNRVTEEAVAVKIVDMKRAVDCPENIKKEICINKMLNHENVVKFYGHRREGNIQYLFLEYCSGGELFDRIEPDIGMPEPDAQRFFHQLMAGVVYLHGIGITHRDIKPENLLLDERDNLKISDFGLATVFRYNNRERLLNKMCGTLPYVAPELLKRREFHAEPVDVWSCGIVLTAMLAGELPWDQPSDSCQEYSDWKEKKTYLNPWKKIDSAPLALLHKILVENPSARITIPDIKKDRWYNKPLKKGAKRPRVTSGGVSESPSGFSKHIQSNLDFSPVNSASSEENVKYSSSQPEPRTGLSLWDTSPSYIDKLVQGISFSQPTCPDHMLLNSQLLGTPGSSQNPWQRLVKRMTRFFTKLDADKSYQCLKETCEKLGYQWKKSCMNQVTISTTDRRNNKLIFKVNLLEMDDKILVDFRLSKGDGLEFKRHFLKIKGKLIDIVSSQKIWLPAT

NCI-H1299 = assay: Inhibition of camptothecin-induced cell cycle arrest in NCI-H1299 cells after 8 hrs; type: functional, cell-based; details: Homo sapiens, NCI-H1299, 8 h
In short: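 NCI-H1299 lung carcinoma cells held 16 h in camptothecin to arrest, then exposed to inhibitor a further 8 h. Escape into mitosis scored by mitosis-specific nucleolin phosphorylation, quantified with an antibody-coated bead-based assay.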

| SMILES | IC50 [1] [nM] | EC50 (NCI-H1299) [nM] |
| --- | --- | --- |
| Cc1[nH]nc2c1c(=O)[nH]c1ccccc12 | 1370 | – |
| Cc1ccc2[nH]c(=O)c3c(C)[nH]nc3c2c1 | 230 | – |
| CC(=O)Nc1ccc2[nH]c(=O)c3c(C)[nH]nc3c2c1 | 7080 | – |
| Cc1cccc2c1[nH]c(=O)c1c(C)[nH]nc12 | 1490 | – |
| Cc1[nH]nc2c1c(=O)[nH]c1cc(Cl)ccc12 | 1980 | – |
| Cc1[nH]nc2c1c(OCCN)nc1ccc(Cl)cc12 | 850 | – |
| Cc1[nH]nc2c1c(NCCCN)nc1ccc(Cl)cc12 | 220 | – |
| Cc1[nH]nc2c1c(=O)[nH]c1cccc(Cl)c12 | 28900 | – |
| Cc1[nH]nc2c1c(=O)[nH]c1cc3c(cc12)CCCC3 | 130 | 1210 |
| Cc1[nH]nc2c1c(=O)[nH]c1c(CCCN)c(C3CCCCC3)c(C3CCCCC3)cc12 | 290 | – |
| Cc1[nH]nc2c1c(=O)[nH]c1cccc(C)c12 | > 100000 | – |

These reach a lower IC50 [1]. Values come first.

| IC50 [1] [nM] | EC50 (NCI-H1299) [nM] | SMILES |
| --- | --- | --- |
| 64 | 10200 | Cc1[nH]nc2c1c(OCCCN)nc1ccc(Cl)cc12 |
| 60 | – | Cc1[nH]nc2c1c(NCCN)nc1ccc(Cl)cc12 |
| 58 | – | Cc1[nH]nc2c1c(=O)[nH]c1c(/C=C/CN)c(C3CCCCC3)c(C3CCCCC3)cc12 |
| 40 | 2980 | Cc1[nH]nc2c1c(=O)[nH]c1ccc(Cl)cc12 |
| 36 | 980 | Cc1[nH]nc2c1c(=O)n(CCN)c1ccc(Cl)cc21 |
| 29 | 710 | Cc1[nH]nc2c1c(=O)[nH]c1cc3ccccc3cc12 |
| 20 | 1010 | Cc1[nH]nc2c1c(=O)n(CCCCN)c1ccc(Cl)cc21 |
| 18 | > 10000 | CCn1c(=O)c2c(C)[nH]nc2c2cc3c(cc21)CN(C(=O)CN)CC3 |
| 12 | > 10000 | CCn1c(=O)c2c(C)[nH]nc2c2cc3c(cc21)CN(C(=O)NCCN)CC3 |
| 10 | > 10000 | CCn1c(=O)c2c(C)[nH]nc2c2cc3c(cc21)CN(S(=O)(=O)CCN)CC3 |
| 3.2 | 83 | Cc1[nH]nc2c1c(=O)n(C[C@@H](F)CN)c1cc(C3CCCCC3)c(C3CCCCC3)cc21 |
| 3.1 | 65 | Cc1[nH]nc2c1c(=O)n(C[C@H](F)CN)c1cc(C3CCCCC3)c(C3CCCCC3)cc21 |
| 1.2 | 160 | Cc1[nH]nc2c1c(=O)n(CCCN)c1ccc(Cl)cc21 |
